Calls of active or inactive are those of the source. The rule behind the calls is not given here.
What was measured:
[1] = target: 26S proteasome (Homo sapiens) (UniProt Q99460+P49721+P20618+P28074+P28062+P28065+P28072+O00487+P25786+P25787+P25788+P25789+P28066+P60900+O14818+Q8TAA3+P40306+A5LHX3+P49720+P28070+Q99436+Q16186+P35998+P62191+P43686+P62333+P17980+P62195+Q13200+O43242+O00232+O00231+Q15008+P51665+Q9UNM6+P55036+P48556+P60896); assay: Inhibition of chymotrypsin-like enzyme activity of purified human 20S proteasome using Suc-Leu-Leu-Val-Tyr-AMC as substrate at 1 ug/ml by fluorescence method; type: protein-complex assay
Method in brief: (§1)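 Purified human 20S proteasome preincubated with compound for 15 min. Fluorogenic substrate Suc-Leu-Leu-Val-Tyr-AMC (50 µM) then added to read chymotrypsin-like activity.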

26S proteasome = assay: Inhibition of chymotrypsin-like enzyme activity of purified human 20S proteasome using Suc-Leu-Leu-Val-Tyr-AMC as substrate by fluorescence method; type: protein-complex assay; method in brief: as §1
RPMI-8226 [2] = assay: Cytotoxic activity against human RPMI8226 cells after 72 hrs by MTS assay; type: functional, cell-based; settings: RPMI-8226, 72 h
Method in brief: (§2)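 100 µL cell suspension (10⁴ cells/well) seeded in 96-well plates; compound exposure 72 h, then MTS at 0.5 mg/mL final for 2–4 h. Absorbance read at 490 nm with 690 nm background subtraction. Growth inhibitory ratio = (A_control − A_sample)/A_control.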

[3] = Cytotoxic activity against human NCI-H929 cells after 72 hrs by MTS assay; type: functional, cell-based; settings: NCI-H929, 72 h; method in brief: as §2
RPMI-8226 [4] = assay: Induction of apoptosis human RPMI8226 cells assessed as PARP cleavage at 100 nM after 12 hrs by Western blot analysis; type: functional, cell-based
Method in brief: (§3)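 RPMI 8226 cells in 6-well plates exposed to compounds for 12 h; DMSO as vehicle control. Cells rinsed twice in ice-cold PBS and lysed in 1× SDS loading buffer. Lysates run on 10% SDS–PAGE and transferred to PVDF. Blocked 1 h in 5% milk, primary antibodies 2 h, secondary 1 h, ECL detection. Probed for poly-ubiquitin, PARP, cleaved PARP, β-actin.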

RPMI-8226 [5] = assay: Induction of apoptosis human RPMI8226 cells assessed as accumulation of poly-ubiquitin at 100 nM after 12 hrs by Western blot analysis; type: functional, cell-based; method in brief: as §3

Row | Compound | inhibition [1] [%] | IC50 (26S proteasome) [µM] | IC50 (RPMI-8226 [2]) [µM] | IC50 [3] [µM] | other results
1 | CC(C)C[C@H](NC(=O)c1cnccn1)C(=O)NC(CC(=O)N[C@@H](Cc1ccccc1)C(=O)[C@@]1(C)CO1)c1ccccc1 (some centres undefined) | 8.7 | – | – | – | –
2 | CC(C)C[C@H](NC(=O)[C@H](Cc1ccccc1)NC(=O)CC(NC(=O)c1ccc(C#N)cc1)c1ccccc1)C(=O)[C@@]1(C)CO1 (some centres undefined) | 72 | 0.36 | 0.41 | 0.61 | –
3 | COc1ccc(C(=O)N[C@@H](Cc2ccccc2)C(=O)NC(CC(=O)N[C@@H](CC(C)C)C(=O)[C@@]2(C)CO2)c2ccccc2)cc1 (some centres undefined) | 0.3 | – | – | – | Activity (RPMI-8226 [4]): inactive; Activity (RPMI-8226 [5]): inactive
4 | CC(C)C[C@H](NC(=O)[C@H](Cc1ccccc1)NC(=O)CC(NC(=O)c1cccs1)c1ccccc1)C(=O)[C@@]1(C)CO1 (some centres undefined) | 62.5 | 0.95 | – | – | –
5 | CC(C)C[C@H](NC(=O)[C@H](Cc1ccccc1)NC(=O)CC(NC(=O)c1ccc(F)cc1)c1ccccc1)C(=O)[C@@]1(C)CO1 (some centres undefined) | 87.7 | 0.38 | 1.55 | 2.37 | –
6 | CC(C)C[C@H](NC(=O)[C@H](Cc1ccccc1)NC(=O)CC(NC(=O)c1cnccn1)c1ccccc1)C(=O)[C@@]1(C)CO1 (some centres undefined) | 48.6 | – | – | – | –
7 | CC(C)C[C@H](NC(=O)[C@H](Cc1ccccc1)NC(=O)CC(NC(=O)c1cccnc1)c1ccccc1)C(=O)[C@@]1(C)CO1 (some centres undefined) | 85.8 | 0.34 | 4.73 | 8.7 | –
8 | COc1ccc(C(=O)NC(CC(=O)N[C@@H](Cc2ccccc2)C(=O)N[C@@H](CC(C)C)C(=O)[C@@]2(C)CO2)c2ccccc2)cc1 (some centres undefined) | 84.1 | 0.34 | 1.16 | 1.35 | –
9 | COc1ccc(C(=O)N[C@@H](CC(C)C)C(=O)NC(CC(=O)N[C@@H](Cc2ccccc2)C(=O)[C@@]2(C)CO2)c2ccccc2)cc1 (some centres undefined) | 0.39 | – | – | – | –
10 | CC(C)C[C@H](NC(=O)[C@H](Cc1ccccc1)NC(=O)C[C@H](NC(=O)c1ccc2ccccc2c1)c1ccccc1)C(=O)[C@@]1(C)CO1 | 11.8 | – | – | – | –
11 | CC(C)C[C@H](NC(=O)[C@H](Cc1ccccc1)NC(=O)C[C@@H](NC(=O)c1ccc(C(F)(F)F)cc1)c1ccccc1)C(=O)[C@@]1(C)CO1 | 84.4 | 0.17 | 0.34 | 0.23 | –
12 | CC(C)C[C@H](NC(=O)[C@H](Cc1ccccc1)NC(=O)CC(NC(=O)c1ccc(C(F)(F)F)cc1)c1ccccc1)C(=O)[C@@]1(C)CO1 (some centres undefined) | 76 | 0.22 | 0.32 | 0.96 | –
13 | CC(C)C[C@H](NC(=O)[C@H](Cc1ccccc1)NC(=O)C[C@@H](NC(=O)c1ccc2ccccc2c1)c1ccccc1)C(=O)[C@@]1(C)CO1 | 86.1 | 0.11 | 0.23 | 0.17 | Activity (RPMI-8226 [4]): Active; Activity (RPMI-8226 [5]): Active
14 | CC(C)C[C@H](NC(=O)[C@H](Cc1ccccc1)NC(=O)C[C@H](NC(=O)c1ccc(C(F)(F)F)cc1)c1ccccc1)C(=O)[C@@]1(C)CO1 | 25.6 | – | – | – | –
15 | CC(C)C[C@H](NC(=O)CC(NC(=O)[C@H](Cc1ccccc1)NC(=O)c1cnccn1)c1ccccc1)C(=O)[C@@]1(C)CO1 (some centres undefined) | 1.51 | – | – | – | –
16 | CC(C)C[C@H](NC(=O)[C@H](Cc1ccccc1)NC(=O)CC(NC(=O)c1ccc(-c2ccccc2)cc1)c1ccccc1)C(=O)[C@@]1(C)CO1 (some centres undefined) | 47.3 | – | – | – | –
17 | CC(C)C[C@H](NC(=O)[C@H](CCc1ccccc1)NC(=O)CN1CCOCC1)C(=O)N[C@@H](Cc1ccccc1)C(=O)N[C@@H](CC(C)C)C(=O)[C@@]1(C)CO1 [CARFILZOMIB] | – | – | 0.0132 | 0.0213 | –
18 | CC(C)C[C@H](NC(=O)[C@H](Cc1ccccc1)NC(=O)c1cnccn1)B(O)O [BORTEZOMIB] | – | – | 0.00796 | 0.0109 | –
19 | CC(C)C[C@H](NC(=O)[C@H](Cc1ccccc1)NC(=O)CC(NC(=O)c1ccc2ccccc2c1)c1ccccc1)C(=O)[C@@]1(C)CO1 (some centres undefined) | 74.8 | 0.19 | 0.42 | 0.7 | –
20 | CC(C)C[C@H](NC(=O)[C@H](Cc1ccccc1)NC(=O)CC(NC(=O)c1ccco1)c1ccccc1)C(=O)[C@@]1(C)CO1 (some centres undefined) | 42.3 | – | – | – | –
21 | CC(C)C[C@H](NC(=O)[C@H](Cc1ccccc1)NC(=O)CC(NC(=O)C1CCOCC1)c1ccccc1)C(=O)[C@@]1(C)CO1 (some centres undefined) | 69.5 | 0.63 | – | – | –
22 | CC(C)C[C@H](NC(=O)[C@H](Cc1ccccc1)NC(=O)CC(NC(=O)CN1CCOCC1)c1ccccc1)C(=O)[C@@]1(C)CO1 (some centres undefined) | 40 | – | – | – | –
23 | CC(C)C[C@H](NC(=O)c1ccc(F)cc1)C(=O)NC(CC(=O)N[C@@H](Cc1ccccc1)C(=O)[C@@]1(C)CO1)c1ccccc1 (some centres undefined) | 1.43 | – | – | – | –

Now from value to compound, other results behind:

Row | inhibition [1] [%] | IC50 (26S proteasome) [µM] | Compound | IC50 (RPMI-8226 [2]) [µM] | IC50 [3] [µM] | other results
24 | 0.56 | – | COc1ccc(C(=O)N[C@@H](CC(C)C)C(=O)NC(CC(=O)N[C@@H](CC(C)C)C(=O)[C@@]2(C)CO2)c2ccccc2)cc1 (some centres undefined) | – | – | –
25 | 6.42 | – | CC(C)C[C@H](NC(=O)c1ccccc1)C(=O)NC(CC(=O)N[C@@H](CC(C)C)C(=O)[C@@]1(C)CO1)c1ccccc1 (some centres undefined) | – | – | –
26 | 0.3 | – | CC(C)C[C@H](NC(=O)CC(NC(=O)[C@H](Cc1ccccc1)NC(=O)c1ccccc1)c1ccccc1)C(=O)[C@@]1(C)CO1 (some centres undefined) | – | – | –
27 | 5.46 | – | CC(C)C[C@H](NC(=O)c1ccc(F)cc1)C(=O)NC(CC(=O)N[C@@H](CC(C)C)C(=O)[C@@]1(C)CO1)c1ccccc1 (some centres undefined) | – | – | –
28 | 0.37 | – | CC(C)C[C@H](NC(=O)CC(NC(=O)[C@H](Cc1ccccc1)NC(=O)c1ccc(F)cc1)c1ccccc1)C(=O)[C@@]1(C)CO1 (some centres undefined) | – | – | –
29 | 9.01 | – | CC(C)C[C@H](NC(=O)c1cnccn1)C(=O)NC(CC(=O)N[C@@H](CC(C)C)C(=O)[C@@]1(C)CO1)c1ccccc1 (some centres undefined) | – | – | –
30 | 88.5 | 0.44 | CC(C)C[C@H](NC(=O)[C@H](Cc1ccccc1)NC(=O)CC(NC(=O)c1ccccc1)c1ccccc1)C(=O)[C@@]1(C)CO1 (some centres undefined) | 1.68 | 2.69 | –
31 | 0.48 | – | CC(C)C[C@H](NC(=O)CC(NC(=O)[C@H](Cc1ccccc1)NC(=O)c1cccnc1)c1ccccc1)C(=O)[C@@]1(C)CO1 (some centres undefined) | – | – | –
32 | 1.56 | – | CC(C)C[C@H](NC(=O)c1ccccc1)C(=O)NC(CC(=O)N[C@@H](Cc1ccccc1)C(=O)[C@@]1(C)CO1)c1ccccc1 (some centres undefined) | – | – | –
33 | 0.84 | – | CC(C)C[C@H](NC(=O)c1cccnc1)C(=O)NC(CC(=O)N[C@@H](CC(C)C)C(=O)[C@@]1(C)CO1)c1ccccc1 (some centres undefined) | – | – | –
34 | 3.16 | – | CC(C)C[C@H](NC(=O)c1cccnc1)C(=O)NC(CC(=O)N[C@@H](Cc1ccccc1)C(=O)[C@@]1(C)CO1)c1ccccc1 (some centres undefined) | – | – | –
